{"source": "ChEMBL document CHEMBL1144203", "about": "“Synthesis and antiviral evaluation of acyclic azanucleosides developed from sulfanilamide as a lead structure” (Bioorg Med Chem, 2008)", "key": {"Feline coronavirus": {"system": "Feline coronavirus", "experiment": "Antiviral activity against feline coronavirus infected in CRFK cells assessed as inhibition of virus-induced cytopathic effect at 100 uM by MTS assay", "format": "functional, organism-based"}, "Sindbis virus": {"system": "Sindbis virus", "experiment": "Antiviral activity against Sindbis virus infected in Vero cells assessed as inhibition of virus-induced cytopathic effect at 100 uM by MTS assay", "format": "functional, organism-based", "method_in_brief": "(§1)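 Vero cell monolayers were infected with the virus in cell-based CPE assays. EC50 is the concentration giving 50% inhibition of virus-induced cytopathic effect, scored visually or by MTS formazan colorimetric cell-viability read-out. The highest concentration tested was 100 μM for most compounds and lower for a few.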"}, "Human alphaherpesvirus 2": {"system": "Human alphaherpesvirus 2", "experiment": "Antiviral activity against HSV2 virus infected in HEL cells assessed as inhibition of virus-induced cytopathic effect at 100 uM by MTS assay", "format": "functional, organism-based"}, "Coxsackievirus B4 [1]": {"system": "Coxsackievirus B4", "experiment": "Antiviral activity against Coxsackievirus B4 infected in HeLa cells assessed as inhibition of virus-induced cytopathic effect at 100 uM by MTS assay", "format": "functional, organism-based", "method_in_brief": "(§2)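 HeLa cells were infected with the virus, and compounds were tested up to 100 μM. EC50 is the concentration that halves virus-induced cytopathic effect, read by visual CPE scoring or by MTS formazan colorimetric viability measurement.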"}, "Punta Toro virus [2]": {"system": "Punta Toro virus", "experiment": "Antiviral activity against Punta Toro virus infected in Vero cells assessed as inhibition of virus-induced cytopathic effect at 100 uM by MTS assay", "format": "functional, organism-based", "method_in_brief": "as §1"}, "Vero": {"system": "Vero", "experiment": "Cytotoxicity against african green monkey Vero cells assessed as decrease in cell viability upto 100 uM by MTS assay", "format": "cell-based", "settings": "chlorocebus sabaeus"}, "Human alphaherpesvirus 1": {"system": "Human alphaherpesvirus 1", "experiment": "Antiviral activity against HSV1 virus infected in HEL cells assessed as inhibition of virus-induced cytopathic effect at 100 uM by MTS assay", "format": "functional, organism-based"}, "[3]": {"experiment": "Cytotoxicity against CRFK cells assessed as decrease in cell viability upto 100 uM by MTS assay", "format": "cell-based, Felis catus", "settings": "cat"}, "[4]": {"system": "Respiratory syncytial virus", "experiment": "Antiviral activity against respiratory syncytial virus infected in HeLa cells assessed as inhibition of virus-induced cytopathic effect at 100 uM by MTS assay", "format": "functional, organism-based", "method_in_brief": "as §2"}, "Human respirovirus 3": {"system": "Human respirovirus 3", "experiment": "Antiviral activity against Parainfluenza 3 virus infected in Vero cells assessed as inhibition of virus-induced cytopathic effect at 100 uM by MTS assay", "format": "functional, organism-based", "method_in_brief": "as §1"}, "Felid alphaherpesvirus 1": {"system": "Felid alphaherpesvirus 1", "experiment": "Antiviral activity against feline herpes virus infected in CRFK cells assessed as inhibition of virus-induced cytopathic effect at 100 uM by MTS assay", "format": "functional, organism-based"}, "MDCK": {"system": "MDCK", "experiment": "Cytotoxicity against MDCK cells assessed as decrease in cell viability upto 100 uM by MTS assay", "format": "cell-based, Canis lupus familiaris", "settings": "dog"}, "HEL": {"system": "HEL", "experiment": "Cytotoxicity against HEL cells assessed as decrease in cell viability upto 100 uM by MTS assay", "format": "cell-based", "settings": "human"}, "[5]": {"system": "Mammalian orthoreovirus 1", "experiment": "Antiviral activity against Reovirus1 infected in Vero cells assessed as inhibition of virus-induced cytopathic effect at 100 uM by MTS assay", "format": "functional, organism-based", "method_in_brief": "as §1"}, "Coxsackievirus B4 [6]": {"system": "Coxsackievirus B4", "experiment": "Antiviral activity against Coxsackievirus B4 infected in Vero cells assessed as inhibition of virus-induced cytopathic effect at 100 uM by MTS assay", "format": "functional, organism-based", "method_in_brief": "as §1"}, "HeLa": {"system": "HeLa", "experiment": "Cytotoxicity against human HeLa cells assessed as decrease in cell viability upto 100 uM by MTS assay", "format": "functional, cell-based", "method_in_brief": "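Uninfected HeLa host cells were tested up to 100 μM. CC50 is the concentration causing a 50% drop in cell viability by colorimetric formazan-based MTS assay. Alternatively, MCC is the minimal concentration giving microscopically detectable alteration of normal cell morphology.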"}, "Punta Toro virus [7]": {"system": "Punta Toro virus", "experiment": "Antiviral activity against Punta Toro virus infected in Vero cells assessed as inhibition of virus-induced cytopathic effect by MTS assay", "format": "functional, organism-based", "method_in_brief": "(§3)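 Vero cell monolayers infected with Coxsackie B4 virus or Punta Toro virus, with test compounds at up to 100 μM. EC50 is the concentration giving 50% inhibition of virus-induced cytopathic effect (CPE), scored visually or from cell viability by the colorimetric formazan-based MTS assay.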"}, "[8]": {"experiment": "Cytotoxicity against MDCK cells assessed as alteration in cell morphology by MTS assay", "format": "cell-based, Canis lupus familiaris", "settings": "dog", "method_in_brief": "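Uninfected host cells were exposed to compound and examined under the microscope. MCC was the minimal compound concentration causing a microscopically detectable change in normal cell morphology.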"}, "Coxsackievirus B4 [9]": {"system": "Coxsackievirus B4", "experiment": "Antiviral activity against Coxsackievirus B4 infected in Vero cells assessed as inhibition of virus-induced cytopathic effect by MTS assay", "format": "functional, organism-based", "settings": "Enterovirus B", "method_in_brief": "as §3"}, "[10]": {"experiment": "Cytotoxicity against CRFK cells assessed as decrease in cell viability by MTS assay", "format": "cell-based, Felis catus", "settings": "cat", "method_in_brief": "(§4)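 Uninfected host cells were exposed to compound. CC50 was taken as the concentration giving a 50% fall in cell viability, measured by a colorimetric formazan-based MTS assay.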"}, "[11]": {"experiment": "Cytotoxicity against MDCK cells assessed as decrease in cell viability by MTS assay", "format": "cell-based, Canis lupus familiaris", "settings": "dog", "method_in_brief": "as §4"}}, "note": "pEC50: −log10 of the molar value. Activity calls are given as the source filed them. The rule behind the calls is not given here.", "data": [{"smiles": "CC(=O)Nc1ccc(S(=O)(=O)N(CCO)Cn2ccc(=O)[nH]c2=O)cc1", "values": [{"measurement": "Activity", "setting": "Feline coronavirus", "result": "inactive"}, {"measurement": "Activity", "setting": "Sindbis virus", "result": "inactive"}, {"measurement": "Activity", "setting": "Human alphaherpesvirus 2", "result": "inactive"}, {"measurement": "Activity", "setting": "Coxsackievirus B4 [1]", "result": "inactive"}, {"measurement": "Activity", "setting": "Punta Toro virus [2]", "result": "inactive"}, {"measurement": "Activity", "setting": "Vero", "result": "Not Active"}, {"measurement": "Activity", "setting": "Human alphaherpesvirus 1", "result": "inactive"}, {"measurement": "Activity", "setting": "[3]", "result": "Not Active"}, {"measurement": "Activity", "setting": "[4]", "result": "inactive"}, {"measurement": "Activity", "setting": "Human respirovirus 3", "result": "inactive"}, {"measurement": "Activity", "setting": "Felid alphaherpesvirus 1", "result": "inactive"}, {"measurement": "Activity", "setting": "MDCK", "result": "Not Active"}, {"measurement": "Activity", "setting": "HEL", "result": "Not Active"}, {"measurement": "Activity", "setting": "[5]", "result": "inactive"}, {"measurement": "Activity", "setting": "Coxsackievirus B4 [6]", "result": "inactive"}, {"measurement": "Activity", "setting": "HeLa", "result": "inactive"}]}, {"smiles": "CC(C)(C)C(=O)OCCN(Cn1cc(F)c(=O)[nH]c1=O)S(=O)(=O)c1cccc([N+](=O)[O-])c1", "values": [{"measurement": "Activity", "setting": "Feline coronavirus", "result": "inactive"}, {"measurement": "pEC50", "setting": "Punta Toro virus [7]", "result": 4.00}, {"measurement": "Activity", "setting": "Sindbis virus", "result": "inactive"}, {"measurement": "Activity", "setting": "Human alphaherpesvirus 2", "result": "inactive"}, {"measurement": "MCC", "setting": "[8]", "result": "≥ 100", "unit": "µM"}, {"measurement": "Activity", "setting": "Coxsackievirus B4 [1]", "result": "inactive"}, {"measurement": "pEC50", "setting": "Coxsackievirus B4 [9]", "result": 4.00}, {"measurement": "Activity", "setting": "Human alphaherpesvirus 1", "result": "inactive"}, {"measurement": "Activity", "setting": "[4]", "result": "inactive"}, {"measurement": "Activity", "setting": "Human respirovirus 3", "result": "inactive"}, {"measurement": "Activity", "setting": "Felid alphaherpesvirus 1", "result": "inactive"}, {"measurement": "CC50", "setting": "[10]", "result": 95, "unit": "µM"}, {"measurement": "Activity", "setting": "HEL", "result": "Not Active"}, {"measurement": "Activity", "setting": "[5]", "result": "inactive"}, {"measurement": "Activity", "setting": "HeLa", "result": "inactive"}, {"measurement": "CC50", "setting": "[11]", "result": "> 100", "unit": "µM"}]}]}
